According to article PMC4000071 (Journal of Toxicologic Pathology, 2014):

What was measured:
[1] = 3-month toxicity study, toxicokinetics; format: in vivo, beagle dogs; details: 30 mg/kg/day
Procedure, shortened: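 Dogs received 7, 15 or 30 mg/kg/day by oral gavage for 3 months. Serial blood was drawn on Days 1, 23, 56 and 91, pre-dose and from 0.5 to 24 h post-dose. One decedent was sampled on Day 86 before euthanasia. Plasma drug was measured and tmax, Cmax, AUC and t1/2 were derived.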

[2] = man, 5 mg projected efficacious dose; cited from earlier work
adrenergic α1B receptor = target: T1, adrenergic α1B receptor (Homo sapiens, UniProt P35368); assay: secondary pharmacology screens, α1B; format: biochemical; details: 10 µM
T1 sequence (P35368 1-520): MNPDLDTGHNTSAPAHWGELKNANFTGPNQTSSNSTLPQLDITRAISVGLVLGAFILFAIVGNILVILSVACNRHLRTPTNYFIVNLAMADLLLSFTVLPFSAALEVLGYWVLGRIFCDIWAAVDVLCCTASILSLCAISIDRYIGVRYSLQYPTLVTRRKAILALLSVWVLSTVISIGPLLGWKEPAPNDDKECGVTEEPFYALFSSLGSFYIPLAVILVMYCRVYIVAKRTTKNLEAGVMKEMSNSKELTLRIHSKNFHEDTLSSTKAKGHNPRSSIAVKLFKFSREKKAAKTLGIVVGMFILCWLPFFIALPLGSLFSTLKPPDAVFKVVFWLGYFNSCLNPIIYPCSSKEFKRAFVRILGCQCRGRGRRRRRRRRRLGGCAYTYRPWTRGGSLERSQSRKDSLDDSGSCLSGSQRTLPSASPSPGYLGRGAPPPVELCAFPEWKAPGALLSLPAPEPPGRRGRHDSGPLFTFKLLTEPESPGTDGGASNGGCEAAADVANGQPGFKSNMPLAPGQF

[3] = target: human 5-hydroxytryptamine 1B (serotonin, or 5-HT1B) receptor; details: antagonist; cited from earlier work
beagle dogs [4] = assay: 1-month toxicity study, in-life, clinical pathology and pathology; format: in vivo; details: dog
beagle dogs [5] = assay: 3-month toxicity study, in-life, clinical pathology and pathology; format: in vivo
Procedure, shortened: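 Beagles aged 9 months received 0, 7, 15 or 30 mg/kg/day by oral gavage for 3 months in 0.1 M lactic acid (pH 3.0). Groups were 3/sex/dose, with 3/sex added for 5-week recovery in control and high dose. Neurologic examination was done. Clinical pathology: pretest, Weeks 6, 13, end of recovery. Full tissue list including dorsal root ganglia. Eyes/optic nerve fixed in Davidson's, sciatic nerve in Bouin's, others in formalin. Sections ~5 µm, H&E.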

phospholipidosis (PLD) = assay: in vitro PLD screen; format: cell-based; details: read-out: EC50 (phospholipogenic, in vitro); in vitro PLD screen; unpublished data
[6] = 1-month, 47 mg/kg/day, 4 affected dogs
[7] = 1-month, 47 mg/kg/day, Week 2 until end of dosing
[8] = Female 15 mg/kg/day (N=3), 3 months
[9] = Female 15 mg/kg/day (N=3), 3 months, highest incidence shown
[10] = Female 30 mg/kg/day (N=2), after 5 weeks of recovery
[11] = Female 30 mg/kg/day (N=5), after 3 months of dosing
[12] = Male 7 mg/kg/day (N=3), 3 months, highest incidence shown
[13] = Male 15 mg/kg/day (N=3), 3 months
[14] = Male 15 mg/kg/day (N=3), 3 months, highest incidence shown
[15] = Male 30 mg/kg/day (N=3), 3 months
[16] = Male 30 mg/kg/day (N=3), 3 months, highest incidence shown
[17] = Male 30 mg/kg/day (N=3), after 5 weeks of recovery
[18] = Male 30 mg/kg/day (N=6), after 3 months of dosing
[19] = dog, 30 mg/kg/day 3 months then 5-week recovery
[20] = dog, 30 mg/kg/day males, Week 3 until end of dosing
[21] = dog, 30 mg/kg/day, after 3 months

## COc1cc2c(c(N3CCN(C)CC3)c1)O[C@@H](C(=O)Nc1ccc(N3CCOCC3)cc1)CC2 [AZD3783, (2R)-6-methoxy-8-(4-methylpiperazin-1-yl)-N-(4-morpholin-4-ylphenyl) chromane-2-carboxamide]
[1]; decedent female, prior to euthanasia on Day 86
  plasma concentration: 17 µM
[1]; dog, 3-month study
  exposure relative to predicted therapeutic exposure: 350 fold
[2]
  estimated AUC: 0.383 µM·h
Adrenergic α1B receptor
  activity at adrenergic α1B receptor: antagonist
[3]
  Ki: 0.0125 µM
Beagle dogs [4]; 1-month
  ECG: no treatment-related effect on ECG
Beagle dogs [4]; 1-month, 2.3 mg/kg/day
  pathological findings in spinal cord or any CNS tissues: no pathological findings
Beagle dogs [4]; 1-month, 14 mg/kg/day
  pathological findings in spinal cord or any CNS tissues: no pathological findings
Beagle dogs [4]; 1-month, 47 mg/kg/day
  dogs with mild to marked increases in liver enzymes (incidence): 4 of 12
  electron microscopy of liver and gallbladder: lamellar bodies consistent with PLD
  liver microscopic findings: inflammatory cell infiltration, degenerative and necrotic changes in the centrilobular region and moderate pigments in histiocytes
  lymphoid tissues microscopic findings: increased incidence and severity of lymphocytolysis
Beagle dogs [4]; [6]
  ALT increase in affected dogs: up to 17 fold vs. pretest
  Aspartate aminotransferase (AST) increase in affected dogs: up to 7 fold vs. pretest
  GLDH increase in affected dogs: up to 37 fold vs. pretest
Beagle dogs [4]; [7]
  alanine aminotransferase (ALT) group mean elevation: approximately 3 fold
  glutamate dehydrogenase (GLDH) group mean elevation: ~7 fold
Beagle dogs [4]; 1-month, 2.3, 14, 47 mg/kg/day
  mortality: All animals survived to scheduled necropsy
Beagle dogs [4]; 1-month, all doses
  ophthalmology observations: No treatment-related observations were seen in the eyes of any dog
Beagle dogs [4]; 1-month, females, 47 mg/kg/day
  platelet counts increase: 24–52%
Beagle dogs [4]; 1-month, males, 47 mg/kg/day
  platelet counts increase: 10–15%
Beagle dogs [4]; recovery animals previously dosed at 47 mg/kg/day
  pathological findings in spinal cord or any CNS tissues: no pathological findings
Beagle dogs [5]; Female 7 mg/kg/day (N=3), 3 months, highest incidence shown
  D.R. ganglion: cerv., thoracic, lumbar: Vacuolation; ganglion cell (incidence): 2
Beagle dogs [5]; Female 7 mg/kg/day (N=3), after 3 months of dosing
  Ophthalmologic finding: Normal (number of dogs): 3
Beagle dogs [5]; [8]
  Brain: Degeneration/necrosis; neuronal (incidence): 1
  Brain: Degeneration: nerve fiber (incidence): 1
  Brain: Gliosis (incidence): 1
  Brain: Vacuolation: neuronal (incidence): 2
Beagle dogs [5]; [9]
  D.R. ganglion: cerv., thoracic, lumbar: Inflammation (incidence): 2
  D.R. ganglion: cerv., thoracic, lumbar: Vacuolation; ganglion cell (incidence): 3
Beagle dogs [5]; Female 15 mg/kg/day (N=3), after 3 months of dosing
  Ophthalmologic finding: Normal (number of dogs): 3
Beagle dogs [5]; [10]
  Ophthalmologic finding: Chorioretinal scar (number of dogs): 1
  Ophthalmologic finding: Normal (number of dogs): 1
  Ophthalmologic finding: Retinal detachment (number of dogs): 1
Beagle dogs [5]; [11]
  Ophthalmologic finding: Normal (number of dogs): 2
  Ophthalmologic finding: Retinal detachment (number of dogs): 2
  Ophthalmologic finding: Retinal hemorrhage (number of dogs): 2
  Ophthalmologic finding: Vitreal hemorrhage (number of dogs): 1
Beagle dogs [5]; [12]
  D.R. ganglion: cerv., thoracic, lumbar: Inflammation (incidence): 1
  D.R. ganglion: cerv., thoracic, lumbar: Vacuolation; ganglion cell (incidence): 1
Beagle dogs [5]; Male 7 mg/kg/day (N=3), after 3 months of dosing
  Ophthalmologic finding: Normal (number of dogs): 3
Beagle dogs [5]; [13]
  Brain: Degeneration: nerve fiber (incidence): 1
  Brain: Vacuolation: neuronal (incidence): 3
  Eye/Optic nerve: Degeneration, optic nerve fiber (incidence): 1
  Eye/Optic nerve: Inflammation: retina (incidence): 1
Beagle dogs [5]; [14]
  D.R. ganglion: cerv., thoracic, lumbar: Degeneration: nerve fiber (incidence): 2
  D.R. ganglion: cerv., thoracic, lumbar: Inflammation (incidence): 2
  D.R. ganglion: cerv., thoracic, lumbar: Vacuolation; ganglion cell (incidence): 3
Beagle dogs [5]; Male 15 mg/kg/day (N=3), after 3 months of dosing
  Ophthalmologic finding: Normal (number of dogs): 3
Beagle dogs [5]; [15]
  Brain: Degeneration/necrosis; neuronal (incidence): 3
  Brain: Degeneration: nerve fiber (incidence): 3
  Brain: Gliosis (incidence): 3
  Brain: Inflammation: perivascular (incidence): 3
  Brain: Vacuolation: neuronal (incidence): 3
  Eye/Optic nerve: Degeneration, optic nerve fiber (incidence): 1
  Eye/Optic nerve: Inclusion: retina (incidence): 3
  Eye/Optic nerve: Inflammation: retina (incidence): 1
  Sciatic nerve: Degeneration: nerve fiber (incidence): 1
Beagle dogs [5]; [16]
  D.R. ganglion: cerv., thoracic, lumbar: Degeneration: nerve fiber (incidence): 3
  D.R. ganglion: cerv., thoracic, lumbar: Inflammation (incidence): 2
  D.R. ganglion: cerv., thoracic, lumbar: Vacuolation; ganglion cell (incidence): 3
  Spinal cord, cerv., thoracic, lumbar: Degeneration: nerve fiber (incidence): 2
Beagle dogs [5]; [17]
  Ophthalmologic finding: Chorioretinal scar (number of dogs): 2
  Ophthalmologic finding: Tepatum hyperreflectivity (number of dogs): 1
Beagle dogs [5]; [18]
  Ophthalmologic finding: Normal (number of dogs): 2
  Ophthalmologic finding: Retinal detachment (number of dogs): 2
  Ophthalmologic finding: Retinal hemorrhage (number of dogs): 3
  Ophthalmologic finding: Vitreal hemorrhage (number of dogs): 1
Beagle dogs [5]; decedent female, 30 mg/kg/day
  GLDH increase vs pretest: 2 fold
  WBC increase vs pretest: < 2 fold
  neutrophils increase vs pretest: 2 fold
Beagle dogs [5]; decedent female, 30 mg/kg/day, Day 84
  bile increase vs pretest: 5 fold
Beagle dogs [5]; [19]
  brain findings after recovery: extensive neuronal loss accompanied by marked astrogliosis
  reversibility of pathological lesions (except thymus and bone marrow): still present after the 5-week recovery period
Beagle dogs [5]; [20]
  ALT group mean elevation vs. pretest: ca. 2 fold
  GLDH group mean elevation vs. pretest: ca. 4 fold
Beagle dogs [5]; [21]
  platelet counts increase: 24–30%
  reticulocytes (% and total count) decrease: 42–50%
Beagle dogs [5]; dog, 3-month study
  NOEL: not established
Beagle dogs [5]; dog, 3-month, 15 and 30 mg/kg/day
  severity of lesions in the brain: dose-related and ranged from slight to moderate
Beagle dogs [5]; dog, 3-month, Week 6 examination
  ophthalmologic observations: No treatment-related ophthalmologic observations
Beagle dogs [5]; dog, 3-month, all treated groups
  gallbladder microscopic findings: pigment deposit (lamina propria) was noted in all animals in the treated groups
Phospholipidosis (PLD)
  EC50: 164 µM
